OX1R antag-1 – human HCRTR1 antagonism. 0.43% of 330,000 active. AID 434989. inhibition, % at 5 µM. CHO/OX1R cells, Fluo-8 calcium fluorescence, orexin A;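 active means inhibition above its plate's threshold, mean inhibition of all tested compounds on the plate plus 3 SD, cut at about 37% in these data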
TAAR1 agonist – agonists of human TAAR1 | CHO RD-HGA16 TAAR1, Fluo-8 calcium fluorescence; vehicle wells 0%, saturating PEA agonist 100% | activation, % at 3 µM | 0.99% of 360,000 active | AID 624467;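 active means activation above the mean activation of all test compounds in the run plus 3 SD, cut at about 38% in these data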
Target sequence (Q96RJ0 whole entry, looked up): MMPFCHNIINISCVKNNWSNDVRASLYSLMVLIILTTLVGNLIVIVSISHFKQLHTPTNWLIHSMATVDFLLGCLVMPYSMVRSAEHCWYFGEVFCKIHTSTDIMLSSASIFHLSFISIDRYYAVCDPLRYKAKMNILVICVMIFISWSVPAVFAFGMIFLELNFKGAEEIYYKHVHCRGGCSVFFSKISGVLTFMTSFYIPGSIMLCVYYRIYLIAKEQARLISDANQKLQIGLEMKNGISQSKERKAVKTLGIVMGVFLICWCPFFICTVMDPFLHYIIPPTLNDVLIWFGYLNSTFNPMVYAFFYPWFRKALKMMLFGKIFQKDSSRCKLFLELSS
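Signal – calcium-sensitive Fluo-8 signal, excitation 470-495, emission 515-575 nm · System – RD-HGA16 (CHO) cells co-expressing Gα16 and hTAAR1 · Incubation – 17-24 h seeding, 75 min 37 °C dye, 30 min RT · Compound dosing – 3 µM single concentration · Repeats – no replicates (n 1)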
OX1R antag-2 – OX1R (human) antagonism; O43613; OX1R-expressing cells, FRET antagonist read-out; inhibition, % at 6.6 µM; 1.8% of 330,000 active; AID 485270; in the data active means inhibition mostly above about 38%, no sharp cut-off; inactive means mostly below about 40%
TAAR1 antag – human TAAR1 antagonism | Q96RJ0 | inhibition, % at 3 µM | 1.5% of 360,000 active | CHO RD-HGA16 TAAR1, Fluo-8 calcium fluorescence, antagonist;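 active means inhibition above a per-plate cutoff, the mean inhibition of test compounds on that plate plus 3 SD, cut at about 49% in these data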
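Assay system: CHO-derived RD-HGA16 cells stably expressing human TAAR1 plus Gα16. Timing: 140 s kinetic read after compound, 140 s after agonist. Technique: kinetic Fluo-8 calcium fluorescence measurement. Measure: % inhibition of agonist calcium response.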
GPR7 antag – blocks human GPR7 receptor signaling | GPR7-expressing cells, fluorescence antagonist assay | 1.1% of 290,000 active | P48145 | AID 1861 | inhibition, % at 4.4 µM; in the data active means inhibition above about 16%, passing the limit was not always enough;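 further: cells stimulated with the agonist NPW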
Target sequence (P48145 whole entry, looked up): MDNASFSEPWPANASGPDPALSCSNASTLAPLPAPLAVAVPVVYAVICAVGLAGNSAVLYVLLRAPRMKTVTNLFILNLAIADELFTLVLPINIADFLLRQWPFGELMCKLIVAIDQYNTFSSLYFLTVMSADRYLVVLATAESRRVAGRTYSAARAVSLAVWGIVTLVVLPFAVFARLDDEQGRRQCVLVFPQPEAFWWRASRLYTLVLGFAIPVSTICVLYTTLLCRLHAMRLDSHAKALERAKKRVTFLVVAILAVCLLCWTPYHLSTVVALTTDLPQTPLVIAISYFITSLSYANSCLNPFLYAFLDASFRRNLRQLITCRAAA
CHO parental Ca – counter-screen for OX1R antagonists: effect in parental CHO cells; AID 463079; 0.63% of 330,000 active; parental CHO-K1, ATP-induced calcium, Fluo-8 fluorescence; inhibition, % at 5.6 µM;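 active means inhibition above that plate's mean sample inhibition plus 3 SD, cut at about 26% in these data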
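Material – parental CHO cells · Reagent – ATP stimulus · Compound – single nominal dose of 5.6 µM per compound · Detection – Fluo-8 fluorescence · Read-out basis – percent inhibition of calcium signal · Controls – ATP-challenged DMSO wells low, unchallenged DMSO wells high · Repeats – no replicates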
OX1R HTRF conf – confirmation of human orexin 1 receptor antagonists, HTRF format; shares compounds with OX1R antag-2; OX1R-expressing cells, HTRF antagonist assay; inhibition, % at 6.6 µM; 49% of 1,800 active; AID 492964; in the data active means inhibition above about 55%;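 further: CHO cells expressing OX1R stimulated with orexin A at about EC80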
CHO-K1 HTRF cnt – counter-screen: parental CHO-K1 HTRF response. shares compounds with OX1R antag-2. parental CHO-K1 cells, HTRF counterscreen. inhibition, % at 6.6 µM. 48% of 1,800 active. AID 493232; in the data active means inhibition above about 17%
A number is an active result; . = inactive; / = no result given. Shown are actives, neighbours in structure and some others; about 4.6% of the full set was active somewhere.

SMILES	OX1R antag-1	TAAR1 agonist	OX1R antag-2	TAAR1 antag	GPR7 antag	CHO parental Ca	OX1R HTRF conf	CHO-K1 HTRF cnt
O=C(Nc1ccc2nsnc2c1)N1CCCCCC1	.	.	87	.	.	.	.	27
O=C(NCc1ccccn1)c1cc(-c2ccccc2)nc2ccccc12	.	.	.	.	.	.	/	/
C[C@@H]1CN([C@H](C)CO)C(=O)CCCn2nncc2CO[C@H]1CN(C)Cc1ccccc1	/	.	/	.	/	/	/	/
Cc1ccccc1N=C1c2cc([N+](=O)[O-])ccc2-c2ncccc21	.	.	160	.	.	.	.	42
CSc1nncn1/N=C/c1ccc([N+](=O)[O-])cc1	.	.	90	.	.	.	.	46
CCS(=O)(=O)c1ccc(Sc2nncn2C)c([N+](=O)[O-])c1	.	.	96	.	.	.	.	51
Cn1c(C(=O)Nc2ccc3c(c2)OCO3)cc2c(=O)n(C)c3ccccc3c21	.	.	.	.	.	.	/	/
Cc1ccc2nc3c(cc(C(=O)NCC4CCCO4)c(=N)n3CCCOC(C)C)c(=O)n2c1 (stereo not drawn)	.	.	82	.	.	.	.	85
O=C(CCS(=O)(=O)c1cccc2nonc12)N1CC(=O)N(CCc2ccccc2)C(=O)C1	.	.	.	.	.	.	/	/
COc1ccc(CC(N)c2csc(Nc3cc(NCc4ccco4)ncn3)n2)cc1 (stereo not drawn)	/	.	/	.	/	/	/	/
COCCCNC(=O)CN1C(=O)/C(=C\c2ccc(C)cc2)Sc2ccccc21	.	.	77.7	.	.	.	.	.
COC(=O)c1cc2c(c3c4cc(C)ccc4n(S(=O)(=O)c4cccc(C)c4)c13)C(=O)N(Cc1ccc(C(F)(F)F)cc1)C2	/	.	/	.	/	/	/	/
Cc1cc(C)c(C)c(S(=O)(=O)N2CCN(C(=O)C3CSC4(C)CCC(=O)N34)CC2)c1C (stereo not drawn)	.	/	.	/	/	.	/	/
C/[N+]([O-])=C1\Cc2ccccc2C1=O	.	.	105	.	.	.	.	63
CCOC(=O)c1c(C)nc2c3ccccc3ccn12	.	.	90	.	.	.	58	.
O=C(NCc1ccco1)C(NS(=O)(=O)c1cccc2nsnc12)c1ccccc1 (stereo not drawn)	.	.	92	.	.	.	61	28
CC(C)(C)NC(=O)C(c1cccc2ccccc12)n1c(=O)c(-c2cc3ccccc3[nH]2)nc2ccccc21 (stereo not drawn)	/	.	/	.	/	/	/	/
CN1C(=O)C(C)(C)c2cc(S(=O)(=O)N3CCC(C(=O)Nc4ccc(Cl)cc4)CC3)ccc21	.	.	.	.	.	.	/	/
CCCCN(CC)CCCNC(=O)c1cc2cc3ccc(OC)cc3nc2o1	.	.	104	.	.	.	.	49
NC(=O)c1ccsc1NC(=O)COC(=O)CCc1ccccc1	/	.	/	.	/	/	/	/
O=S(=O)(NCC[C@@H]1CC[C@H](NS(=O)(=O)c2cccc(F)c2)[C@@H](CO)O1)c1cccc(F)c1	/	.	/	.	/	/	/	/
CCCNC(=O)C(NS(=O)(=O)c1cccc2nsnc12)c1ccccc1 (stereo not drawn)	.	.	98	.	.	.	64	36
COc1ccc(CCN(Cc2ccccn2)C(=S)Nc2ccccc2F)cc1OC	.	.	.	.	.	.	/	/
O=c1[nH]c(SCc2nc3c(cnn3-c3ccccc3)c(=O)[nH]2)nc2ccccc12	/	.	/	.	.	/	/	/
COCC(=O)OCC(=O)Nc1ccc(Cl)cc1[N+](=O)[O-]	.	.	99	.	.	.	.	50
SMILES	OX1R antag-1	TAAR1 agonist	OX1R antag-2	TAAR1 antag	GPR7 antag	CHO parental Ca	OX1R HTRF conf	CHO-K1 HTRF cnt
CC1CN(S(=O)(=O)c2cc(C(=O)NC(C)c3cccnc3)ccc2Cl)CC(C)O1 (stereo not drawn)	.	.	.	.	/	.	/	/
CCNC(=O)CC1C(=O)N(c2ccc(C)cc2)C(=O)N1CCC(C)C (stereo not drawn)	.	.	.	.	.	.	/	/
O=C(NC1CCCCC1)c1ccc2c(c1)OCO2	.	.	.	.	.	.	/	/
O=c1cc[nH]c2ccc([N+](=O)[O-])cc12	.	.	122	.	.	.	.	61
O=C(O)CCCCCNS(=O)(=O)c1cccc2c1C(=O)c1ccccc1C2=O	.	.	138	.	.	.	55	86
CCCCOc1ccc(-c2nnc(-c3cc[n+](C)cc3)o2)cc1	.	.	102	.	.	.	88	74
COc1ccccc1NC(=O)CS(=O)(=O)c1cccc2nsnc12	.	.	100	.	.	.	.	37
C[C@@H]1CN([C@@H](C)CO)C(=O)CCCn2cc(nn2)CO[C@H]1CN(C)C(=O)c1ccc(N2CCN(C)CC2)cc1	/	.	/	.	/	/	/	/
O=C(COC(=O)c1ccc([N+](=O)[O-])s1)NCc1ccccc1	.	.	124.3	.	.	.	.	17.7
O=C(Nc1cccc(-c2nc3ccccc3s2)c1)c1cccs1	.	.	81	.	.	.	78	.
O=C(c1ncc[nH]1)c1ccccc1C(=O)N1CCOCC1	.	.	.	.	.	.	/	/
O=C(Nc1cc([N+](=O)[O-])ccc1O)c1cccc(C(=O)Nc2cc([N+](=O)[O-])ccc2O)c1	.	.	.	.	.	.	/	/
CCCOc1ccc(/C(O)=C2/C(=O)C(=O)N(c3ccccn3)C2c2ccc(OC)cc2)cc1C (stereo not drawn)	.	.	.	.	.	.	/	/
O=C(CN1C(=O)S/C(=C/c2cccnc2)C1=O)N1CCOCC1	.	.	112	.	.	.	.	72
CCN(CC(=O)Nc1ccccc1C(F)(F)F)C(=O)CCc1nc2ccccc2c(=O)[nH]1	.	.	82	.	.	.	.	.
N#C/C(=C\c1c(Oc2ccccc2F)nc2ccccn2c1=O)C(=O)NC1CCS(=O)(=O)C1 (stereo not drawn)	.	.	89.1	.	.	.	.	35.8
O=C(O)c1ccc(NC(=O)c2ccc3c(c2)C(=O)N(CC2CCCO2)C3=O)cc1 (stereo not drawn)	.	.	78	.	.	.	.	32
COc1ccc(-c2csc3nc(C)n(-n4cccc4)c(=O)c23)cc1	.	.	.	.	.	.	/	/
Cc1ccc2c(ccc[n+]2CC(=O)c2ccccc2)c1	.	.	84	.	.	.	.	40
Cc1cc(-c2ccc(S(=O)(=O)NCc3ccc(Cl)cc3)cc2)on1	/	.	/	.	/	/	/	/
CN(C)S(=O)(=O)c1cccc2c1C(=O)c1ccccc1C2=O	.	.	105	.	.	.	.	.
COc1ccc(NC(=O)Nc2ccc3oc(C)nc3c2)cc1	.	.	.	.	.	.	/	/
O=C1CCC(C(=O)NCCN2C(=O)S/C(=C\c3cccnc3)C2=O)=NN1	.	.	106	.	.	.	.	59
CSC1=Nc2ccccc2N=C(N2CCCC2)C1	/	.	/	.	/	/	/	/
Nc1ncc(-c2ccc([N+](=O)[O-])cc2)cn1	.	.	104.6	.	.	.	.	41.5
C#CCNC(=O)C[C@H]1C[C@@]2(C(=O)OC)C(=C[C@H](C(C)(C)C)O[C@@H]2C)N(Cc2ccccc2)C1=O	/	.	/	.	/	/	/	/

Screens as filed in PubChem.
